# According to ChEMBL document CHEMBL1141612, “Glyconanobiotics: Novel carbohydrated nanoparticle antibiotics for MRSA and Bacillus anthracis” (2008):
# Experiments:
# Type in all cases: functional
# [1] = test system: Staphylococcus aureus; assay: Antibacterial activity against Staphylococcus aureus ATCC 25923 after 24 hrs by broth dilution MIC assay; settings: ATCC 25923, 24 h
# Procedure, shortened: (§1)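 Broth serial dilution. For nanoparticle emulsions, the drug content is assumed equal to the amount used in the polymerization, expressed as µg drug per mL of undiluted emulsion.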
# [2] = test system: Staphylococcus aureus; assay: Antibacterial activity against methicillin-resistant Staphylococcus aureus ATCC 43300 after 24 hrs by broth dilution MIC assay; settings: ATCC 43300, 24 h; procedure, shortened: as §1
# [3] = test system: Bacillus anthracis; assay: Antibacterial activity against Bacillus anthracis after 24 hrs by broth dilution MIC assay; procedure, shortened: as §1
Compound,MIC [1] [µg/mL],MIC [2] [µg/mL],MIC [3] [µg/mL]
C=CC(=O)O[C@@H]1[C@H]2OC(C)(C)O[C@H]2O[C@@H]1C(COC(=O)CCC(=O)O[C@H]1C(=O)N(SC(C)CC)[C@H]1c1ccccc1Cl)OC(=O)CCC(=O)O[C@H]1C(=O)N(SC(C)CC)[C@H]1c1ccccc1Cl (stereo partly specified) [LACTAM MONOMER],128,128,64
C=CC(=O)O[C@@H]1[C@@H]2OC(C)(C)O[C@@H]2O[C@@H]1C(COC(C)=O)OC(=O)CCC(=O)N1CCN(c2cc3c(cc2F)c(=O)c(C(=O)O)cn3C2CC2)CC1 (stereo partly specified) [CIPROFLOXACIN ACRYLATE],32,32,16
CC1(C)S[C@@H]2[C@H](NC(=O)Cc3ccccc3)C(=O)N2[C@H]1C(=O)O [PENICILLIN G],0.012,16,–
C=CC(=O)O[C@@H]1[C@@H]2OC(C)(C)O[C@@H]2O[C@@H]1C(COC(C)=O)OC(=O)CCC(=O)N[C@@H]1C(=O)N2C1SC(C)(C)[C@@H]2C(=O)O (stereo partly specified),> 256,> 256,> 256
